Experimental data of several laboratories.
Compare with care: the assays were run in different laboratories. pIC50: −log10 of the molar value. Values after ≈ are worked out from the molar mass of the structure shown.
Organism: Mycolicibacterium smegmatis
Read-out: microbial growth

SMILES | assay | test system | setting | quantity | value
CCCCCCCCCc1cn(CCN2CCN(C(=O)c3c(C)nc4sccn34)CC2)nn1 |  |  | 72 h | pIC50 | 4.55
ON=C1C2CC3CC(C2)CC1C3 |  |  | 48 h | pIC50 | < 3.30
CCc1ccc(-c2c[nH]c(N)n2)cc1 |  | ATCC700084 MC^2155 | 48 h | MIC | 100 µM
NNC(=O)c1ccncc1 | resazurin | MC^2155 | 24 h | MIC | 5 µg/mL
CCCCCc1ccc(-c2c[nH]c(N)n2)cc1 |  | ATCC700084 MC^2155 | 48 h | MIC | 200 µM
Cc1nc2sc3ccccc3n2c1C(=O)N1CCN(Cc2cn(-c3ccc([N+](=O)[O-])cc3)nn2)CC1 |  |  | 72 h | pIC50 | < 3.89
O=C(N[C@H](CO)[C@H](O)c1ccc([N+](=O)[O-])cc1)C(Cl)Cl |  | ATCC14468 |  | MIC90 | 125 µg/mL (≈ 387 µM)
Cc1cc(N)c2ccccc2[n+]1CCCCCCCCCC[n+]1c(C)cc(N)c2ccccc21 | disc diffusion |  | 50 µg/disc | inhibition zone | 18 mm
Cc1nc2sc3ccccc3n2c1C(=O)N1CCN(CCn2cc(-c3ccc(C(C)(C)C)cc3)nn2)CC1 |  |  | 72 h | pIC50 | 4.46
CC(C)=CCC/C(C)=C/CNCCNC1C2CC3CC(C2)CC1C3 (stereo not drawn) |  |  | 48 h | pIC50 | 5.60
Cc1ccc(-n2cc(CN3CCN(C(=O)c4c(C)nc5sc6ccccc6n45)CC3)nn2)cc1C |  |  | 72 h | pIC50 | 5.24
NC1C2CC3CC(C2)CC1C3 (stereo not drawn) |  |  | 48 h | pIC50 | < 3.30
